An excerpt weighted towards active compounds, which were near 1.8% of everything screened.
GRK2 inh: human GRK2 inhibition via aptamer displacement; bead flow cytometry, FAM-aptamer displacement from GRK2; P25098; 0.59% of 330,000 active; inhibition of aptamer binding, % at 10 µM;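 active means inhibition of aptamer binding above 40%, roughly 3 SD of noise, on plates passing a quality check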;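 further: median bead fluorescence of bound FAM aptamer so fluorescent compounds give negative values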
Tn6 DDE FP: DD(E)-Tn6 binding inhibition, primary FP screen; AID 720509; 0.21% of 370,000 active; inhibition, % at 8.3 µM; Fibrin DD(E) TRITC-Tn6 fluorescence polarization displacement; P02675;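 active means inhibition above a per-campaign cutoff: mean of compounds within control limits plus 3 SD, cut at about 15% in these data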;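 further: 0% = median of all compound wells on the plate and 100% = blocking peptide control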
Target sequence (P02675 whole entry, looked up): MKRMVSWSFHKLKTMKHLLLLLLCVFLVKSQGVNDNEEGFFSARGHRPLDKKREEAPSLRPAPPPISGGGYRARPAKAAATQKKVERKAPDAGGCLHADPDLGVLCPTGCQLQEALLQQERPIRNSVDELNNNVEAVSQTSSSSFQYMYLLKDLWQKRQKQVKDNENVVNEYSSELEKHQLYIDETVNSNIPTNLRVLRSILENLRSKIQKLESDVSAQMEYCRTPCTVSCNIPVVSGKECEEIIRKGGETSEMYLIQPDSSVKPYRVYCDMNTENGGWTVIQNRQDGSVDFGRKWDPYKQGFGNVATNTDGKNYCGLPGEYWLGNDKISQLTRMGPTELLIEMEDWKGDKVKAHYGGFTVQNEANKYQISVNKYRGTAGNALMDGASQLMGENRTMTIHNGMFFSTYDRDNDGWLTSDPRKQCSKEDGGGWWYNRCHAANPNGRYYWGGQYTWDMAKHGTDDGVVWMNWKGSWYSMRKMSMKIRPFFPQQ
CAL PDZ FP-1: blocks peptide binding to human CAL PDZ domain; Q9HD26; purified CAL PDZ, TMR-peptide fluorescence polarization, 1 h; inhibition, % at 20 µM; 0.02% of 330,000 active;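 active means highest replicate inhibition of at least 40%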;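 further: plate controls were DMSO neutral control wells for no effect and unlabeled competitor peptide control wells for full effect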
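Test system: purified CerCALP PDZ construct; Compound dosing: one concentration, 20 µM compound; Also added: TMR-labelled reporter peptide T*-PRC34 bound in PDZ groove; Read-out: inhibition from polarization loss; Controls: unlabelled peptide and DMSO controls; Signal: FP readout, S and P plane fluorescence; Incubation: 1 h at RT.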
DDE Tn7 FP inh: DD(E)-Tn7 binding inhibition, primary FP screen. P02675. FP displacement of FITC-Tn7 peptide from fibrin DD(E); 0% = median of compound wells per plate. inhibition, % at 8.3 µM. 0.13% of 370,000 active;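 active means inhibition above the mean of compounds falling within the control limits plus 3 SD of them, cut at about 14% in these data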;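 further: 0% = plate median of compound wells and 100% = 10 µM Aha-Tn7 peptide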
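System: human fibrin DD(E); quantity: Fibrin-DD(E) at 2 µM final; also added: fluorescent Tn7 probe at 0.1 µM; compound dosing: single nominal test concentration of 8.3 µM per compound; schedule: 10 min preincubation, 3 h with tracer, room temperature; detection: fluorescence polarization of the labelled Tn7 tracer; repeats: one replicate per compound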
CAL PDZ FP-2: inhibitors of human CAL PDZ peptide binding. 0.92% of 300,000 active. purified CAL PDZ, TMR-peptide fluorescence polarization, 1 h. inhibition, % at 24.9 µM. AID 602252;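 active means mean inhibition of at least 30% with at least half of replicates also reaching 30%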;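 further: 0% = DMSO neutral control and 100% = excess unlabeled competitor peptide PRC23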
ARNT TACC3 PPI: disruptors of human ARNT/TACC3 interaction | Q9Y6A5 | 0.66% of 390,000 active | AID 623870 | inhibition, % at 9.99 µM | AlphaScreen His-ARNT PAS-B/GST-TACC3 binding, luminescence; TACC3 fragment carries E629A point mutation;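 active means mean inhibition of replicates at least 50% and at least half of replicates each reaching 50%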;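 further: 0% = complete ARNT plus TACC3 wells and 100% = ARNT alone without TACC3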
Starred values were filed as active, the others as inactive; nt = not tested or not shown; + = active, no number.

SMILES	GRK2 inh	Tn6 DDE FP	CAL PDZ FP-1	DDE Tn7 FP inh	CAL PDZ FP-2	ARNT TACC3 PPI
O=C(NCC[C@@H]1CC[C@H](NS(=O)(=O)c2ccccc2)[C@@H](CO)O1)c1ccc2c(c1)OCO2	nt	nt	nt	nt	nt	-1
Oc1c(Br)cc(Br)cc1CNc1cccc2cccnc12	3	-4	1	1	nt	113*
CO[C@@H]1CN(C)C(=O)c2cc(NS(=O)(=O)c3ccc(C)cc3)ccc2OC[C@H](C)NC[C@H]1C	nt	nt	nt	nt	nt	-1
CCN(CC)C(=O)CN1C(=O)/C(=C/c2ccccc2)SC1=S	0	2	1	-4	44*	-3
Cc1cccc(-n2c(SCC(=O)N3CCCC3)nnc2-c2ccccn2)c1C	0	-3	-2	3	2	nt
COc1ccc(NC(=O)CN(C)CC(=O)Nc2ccc(Cl)c(S(=O)(=O)N(C)C)c2)cc1	0	3	-1	4	40*	4
CCCN(C)C[C@H]1Oc2cc(-c3cccnc3)ccc2S(=O)(=O)N([C@@H](C)CO)C[C@H]1C	nt	nt	nt	nt	nt	-2
COc1cc(C(=O)OC(C)C(=O)NC2CCCCC2C)c([N+](=O)[O-])cc1OC (stereo not given)	0	-1	-1	-7	-7	nt
CCOC(=O)CCSc1nnc(-c2cccnc2)n1-c1ccccc1OC	0	10	1	3	67*	1
CCNC(=O)/C(C#N)=C/c1c(N2CCN(c3cccc(Cl)c3)CC2)nc2c(C)cccn2c1=O	4	-4	-7	0	-1	11
CCN1CSC(=S)N(Cc2ccccc2)C1	9	-4	-3	9	-3	1
CC(=O)n1c2ccccc2c2nc3ccccc3nc21	nt	nt	-15	nt	-6	-6
Cc1cc(CN(C)C(=O)C2CCC(=O)N(CCc3cccc(F)c3)C2)on1 (stereo not given)	21	-7	0	10	59*	-9
COc1ccc2cc(C(=O)CS(=O)(=O)c3ccc(Cl)cc3)c(=O)oc2c1	nt	1	nt	-14	nt	nt
O=S(=O)(c1ccccc1)N(CC(O)COc1ccccc1)c1ccccc1 (stereo not given)	0	-4	0	0	57*	11
COc1cnc(-c2ccccn2)nc1Oc1ccc(Cl)c2ccccc12	0	-8	-2	4	-4	17*
CC(C)N(Cc1ccccc1)C(=O)COC(=O)c1cnc(Cl)c(Cl)c1	2	-4	0	0	42*	0
COC(=O)CNC(=O)CN1C(=O)NC2(CCCc3ccccc32)C1=O (stereo not given)	1	3	0	7	39*	-4
Cn1cccc1-c1cc(C(=O)O)[nH]n1	3	6	0	6	41*	-2
CC(C)(C)C(=O)OCc1nc(-c2ccc(C(F)(F)F)cc2)cs1	3	-8	0	3	nt	-3
C#CCOCCOCCOCCNc1nc(N2CCN(C(=O)[C@H](Cc3ccc(O)cc3)n3cc([C@@H](N)C(C)CC)nn3)CC2)nc(N2CCN(C(=O)[C@H](CCCCN)n3cc([C@@H](N)CO)nn3)CC2)n1 (stereo not given in full)	0	nt	-1	nt	-3	46*
C/C=C/c1ccc([C@@H]2[C@@H](CNC(=O)c3ccncc3)N(C(=O)CC)[C@H]2CO)cc1	nt	nt	nt	nt	nt	-18
CCC(=O)NC(c1cccs1)c1cc([N+](=O)[O-])c2cccnc2c1O (stereo not given)	4	-4	0	0	0	71*
COc1ccc(C(=O)NCC(=O)OCC(=O)NCc2ccco2)cc1	8	5	0	6	43*	-5
Cc1cccc(/C=C/c2nc3ccccc3c(=O)[nH]2)c1	4	-3	0	0	nt	-8
SMILES	GRK2 inh	Tn6 DDE FP	CAL PDZ FP-1	DDE Tn7 FP inh	CAL PDZ FP-2	ARNT TACC3 PPI
COc1ccccc1NC(=O)N[C@H]1CC[C@H](CCNC(=O)c2ccc3c(c2)OCO3)O[C@H]1CO	nt	nt	nt	nt	nt	-7
C[C@@H]1CN([C@@H](C)CO)C(=O)Cc2cc(NS(=O)(=O)c3cn(C)cn3)ccc2O[C@H]1CN(C)Cc1ccccc1	nt	nt	nt	nt	nt	13
Oc1ccccc1C=NNC(=S)Nc1ccc(F)cc1	nt	4	-3	-1	-1	+
CC1COCC(C)N1C1=C(Cl)C(=O)c2ccccc2C1=O (stereo not given)	nt	3	2	-1	0	30*
O=C(Cc1ccc([N+](=O)[O-])cc1)NCc1ccccn1	1	-5	-1	2	76*	2
COc1ccc(NC(=O)C2CCN(S(=O)(=O)c3ccc(N4CCCC4=O)cc3)CC2)c(OC)c1	0	9	-2	0	34*	3
CCc1ccc2[nH]c(=O)c(C3C(C#N)=C(N)Oc4c3ccc3cccnc43)cc2c1 (stereo not given)	1	-2	-3	-1	-7	48*
COc1cccc(-n2c(=O)c3sccc3n(CC(=O)NCC3CCCO3)c2=O)c1 (stereo not given)	2	6	-3	7	39*	4
O=C(C[C@@H]1CC[C@H]2[C@@H](COC[C@H](O)CN2C(=O)c2ccccc2F)O1)NCc1ccc(-c2ccccc2)cc1	nt	nt	nt	nt	nt	-3
COc1ccc(C(=O)OCC(=O)Nc2nnc(-c3ccccc3)o2)cc1	0	4	0	0	0	nt
O=S(=O)(c1ccccc1)c1nc(-c2ccco2)oc1N1CCCCC1	4	7	-1	7	42*	0
O=C(COC(=O)c1cccc(O)c1)Nc1nnc(-c2ccccc2)o1	1	5	-1	5	-3	60*
CCOc1ccccc1-n1c(SCC(=O)N2CCOCC2)nnc1-c1ccccn1	0	-7	nt	-3	42*	21
CCCCCn1nc(C(=O)N(CC)c2c(N)n(CCCC)c(=O)[nH]c2=O)c2ccccc2c1=O	0	9	4	2	45*	-5
CCCCC(=O)NC(=S)NNC(=O)CCc1ccccc1	0	-3	-2	-1	-3	29*
COc1ccc(NC(=O)CN(C)C(=O)Cc2n[nH]c(=O)c3ccccc23)cc1	0	-4	-1	5	31*	-1
O=C(Nc1ccccc1F)N[C@@H]1CC[C@@H](CCNC(=O)C2CCOCC2)O[C@H]1CO	nt	nt	nt	nt	nt	-15
O=C(Cn1nc(C(=O)O)c2ccccc2c1=O)Nc1ccc(F)cc1F	1	2	-3	-3	-4	-2
Cc1noc(C)c1S(=O)(=O)Nc1ccc2c(c1)C(=O)N([C@@H](C)CO)C[C@H](C)[C@@H](CN(C)C(=O)Nc1ccc3c(c1)OCO3)OCCCC[C@@H](C)O2	nt	nt	nt	nt	nt	5
C[C@H]1CN([C@@H](C)CO)C(=O)c2cccc(NC(=O)c3ccncc3)c2O[C@H]1CN(C)Cc1ccc(C(F)(F)F)cc1	nt	nt	nt	nt	nt	17
CC(=O)OCC(=O)C1(O)CCC2C3CC(F)C4=CC(=O)CCC4(C)C3C(=O)CC21C (stereo not given)	nt	-3	0	-7	130*	-3
COc1ccc(NC(=O)Nc2ccc3c(c2)CC(=O)N([C@H](C)CO)C[C@@H](C)[C@H](CN(C)S(C)(=O)=O)O3)cc1	nt	nt	nt	nt	nt	4
Oc1c(CN2CCOCC2)cc(CN2CCOCC2)c(O)c1O	nt	-2	0	-1	0	13*
